One series relates to Plasma. The series can be described thus: Induction of pre-beta HDL formation in human plasma after 2 hrs by ELISA. Type of series: functional, cell-free. The essentials: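 Increasing peptide concentrations were incubated with normal human plasma at 37 °C for 2 h. Pre-β HDL was quantified by a commercial human pre-β HDL ELISA.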
For orientation: ELISA stands for enzyme-linked immunosorbent assay.

For series [1], the target named is Phospholipid-transporting ATPase ABCA1 (Mus musculus, UniProt P41233). The series can be described thus: Induction of ABCA1-mediated [3H]cholesterol efflux in mouse RAW 264.7 macrophages after 24 hrs.
Sequence of Phospholipid-transporting ATPase ABCA1 (P41233 whole entry): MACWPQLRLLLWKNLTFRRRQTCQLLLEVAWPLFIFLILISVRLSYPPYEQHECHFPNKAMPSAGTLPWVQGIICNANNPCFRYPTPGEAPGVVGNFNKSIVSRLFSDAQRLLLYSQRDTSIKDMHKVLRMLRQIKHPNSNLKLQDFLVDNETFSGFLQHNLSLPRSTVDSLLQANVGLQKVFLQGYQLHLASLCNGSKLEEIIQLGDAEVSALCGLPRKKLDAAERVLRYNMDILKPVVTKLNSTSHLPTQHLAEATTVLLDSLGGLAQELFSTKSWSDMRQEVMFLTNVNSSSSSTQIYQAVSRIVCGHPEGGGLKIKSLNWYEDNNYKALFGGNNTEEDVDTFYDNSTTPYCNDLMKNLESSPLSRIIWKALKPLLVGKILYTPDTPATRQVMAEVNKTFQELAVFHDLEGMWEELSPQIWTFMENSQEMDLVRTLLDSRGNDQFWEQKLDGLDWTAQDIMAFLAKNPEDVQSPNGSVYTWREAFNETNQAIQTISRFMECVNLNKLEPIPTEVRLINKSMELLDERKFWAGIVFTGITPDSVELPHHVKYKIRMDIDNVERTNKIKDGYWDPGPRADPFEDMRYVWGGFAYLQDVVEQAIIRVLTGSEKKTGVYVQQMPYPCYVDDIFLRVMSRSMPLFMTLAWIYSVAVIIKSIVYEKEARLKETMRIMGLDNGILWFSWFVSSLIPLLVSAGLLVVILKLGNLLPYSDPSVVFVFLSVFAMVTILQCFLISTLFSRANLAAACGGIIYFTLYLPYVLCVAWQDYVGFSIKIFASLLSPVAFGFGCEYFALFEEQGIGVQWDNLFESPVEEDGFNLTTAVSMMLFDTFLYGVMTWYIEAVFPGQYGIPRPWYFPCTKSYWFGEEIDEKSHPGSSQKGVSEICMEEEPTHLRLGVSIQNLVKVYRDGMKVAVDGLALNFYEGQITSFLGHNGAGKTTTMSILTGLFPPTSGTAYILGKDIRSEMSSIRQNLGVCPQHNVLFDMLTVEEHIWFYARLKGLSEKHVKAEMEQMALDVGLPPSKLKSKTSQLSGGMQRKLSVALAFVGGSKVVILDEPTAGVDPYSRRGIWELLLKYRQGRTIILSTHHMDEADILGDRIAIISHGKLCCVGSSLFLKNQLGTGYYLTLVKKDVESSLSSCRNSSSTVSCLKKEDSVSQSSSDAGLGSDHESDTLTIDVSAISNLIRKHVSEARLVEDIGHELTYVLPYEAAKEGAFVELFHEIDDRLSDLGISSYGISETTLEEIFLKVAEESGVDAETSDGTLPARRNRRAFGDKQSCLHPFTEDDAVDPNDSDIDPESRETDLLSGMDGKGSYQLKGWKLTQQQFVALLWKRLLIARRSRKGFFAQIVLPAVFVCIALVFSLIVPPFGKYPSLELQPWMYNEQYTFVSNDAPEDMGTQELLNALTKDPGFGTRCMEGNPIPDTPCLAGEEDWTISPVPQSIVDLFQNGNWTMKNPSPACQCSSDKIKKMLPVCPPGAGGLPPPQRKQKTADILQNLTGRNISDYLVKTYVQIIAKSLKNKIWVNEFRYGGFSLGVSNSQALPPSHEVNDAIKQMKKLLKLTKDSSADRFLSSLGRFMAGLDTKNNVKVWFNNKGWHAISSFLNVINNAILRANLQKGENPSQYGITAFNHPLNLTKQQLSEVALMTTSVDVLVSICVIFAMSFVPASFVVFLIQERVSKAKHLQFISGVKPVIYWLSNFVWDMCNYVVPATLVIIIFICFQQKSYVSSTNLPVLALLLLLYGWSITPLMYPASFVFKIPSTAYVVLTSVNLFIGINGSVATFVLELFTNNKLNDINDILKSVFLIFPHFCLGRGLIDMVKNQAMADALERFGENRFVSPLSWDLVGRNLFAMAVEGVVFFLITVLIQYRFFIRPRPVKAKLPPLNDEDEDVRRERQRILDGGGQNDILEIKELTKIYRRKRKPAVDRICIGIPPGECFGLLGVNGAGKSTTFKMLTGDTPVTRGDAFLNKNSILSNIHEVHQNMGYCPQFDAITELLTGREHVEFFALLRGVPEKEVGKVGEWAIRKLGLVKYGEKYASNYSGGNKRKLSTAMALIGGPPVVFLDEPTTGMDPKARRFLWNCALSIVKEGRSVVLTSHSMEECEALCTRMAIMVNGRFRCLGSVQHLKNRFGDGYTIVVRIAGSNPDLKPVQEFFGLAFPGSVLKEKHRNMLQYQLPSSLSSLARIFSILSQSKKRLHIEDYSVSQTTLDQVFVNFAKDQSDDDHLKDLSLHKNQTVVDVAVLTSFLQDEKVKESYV
Series [2] is described as follows: Plasma concentration in C57/BL6 mouse at 60 mg/kg, sc after 3 hrs. Type of series: ADME, organism-based, C57Bl/6. Also noted: dose 60 mg/kg, route subcutaneous. The essentials: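 Male C57Bl/6 mice were dosed subcutaneously with peptide in 50 mM mannitol/PBS. Serum was taken by cardiac puncture, and peptide was measured by LC–MS/MS after acetonitrile protein precipitation.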

Series [3] concerns the target Lipoprotein lipase (Bos taurus) (UniProt P11151). The series is described as follows: Inhibition of Lipoprotein lipase in vitro.

Activity calls are given as the source filed them. The rule behind the calls is not given here. *1 amine or outer side, *2 acyl side, *3 side chain or, on linkers, in order; H or OH if unused. Where a SMILES comes first, the peptide text is derived from it. [ ]: non-standard residue; d: D form. Gly(oct-7-en-1-yl) = C=CCCCCCC[C@H](N)C(=O)O; Ala(5-hexenyl) = C=CCCCCC[C@H](N)C(=O)O; dNle(6-vinyl) = C=CCCCC[C@@H](N)C(=O)O; Gly(octyl) = CCCCCCCC[C@H](N)C(=O)O; X1 = CCCCCCC[C@H](N[*:1])C(=O)[*:2]

In the case of `C=CCCCCCC[C@H](NC(=O)[C@H](CCC(=O)O)NC(=O)[C@H](CC(N)=O)NC(=O)[C@H](CC(C)C)NC(=O)[C@H](CCCCN)NC(=O)[C@H](CCC(=O)O)NC(=O)[C@H](CCCNC(=N)N)NC(=O)[C@H](Cc1ccccc1)NC(=O)[C@H](CCC(=O)O)NC(=O)[C@H](CC(=O)O)NC(=O)[C@H](CC(C)C)NC(=O)[C@@H](NC(=O)[C@@H]1CCCN1C(C)=O)C(C)C)C(=O)N[C@@H](CC(C)C)C(=O)N[C@@H](CCC(=O)O)C(=O)N[C@@H](C)C(=O)N[C@@H](CC(C)C)C(=O)N[C@@H](CCCCN)C(=O)N[C@@H](CCC(N)=O)C(=O)N[C@@H](CCCCN)C(=O)N[C@@H](CC(C)C)C(=O)N[C@@H](CCCCN)C(N)=O` (Ac-PVLDEFREKLNE[Gly(oct-7-en-1-yl)]LEALKQKLK-NH2), in the series on Plasma, the Activity entry was “Dose-dependent effect”. For the compound `CCCCCCCC[C@H](NC(=O)[C@H](CCC(=O)O)NC(=O)[C@H](CC(N)=O)NC(=O)[C@H](CC(C)C)NC(=O)[C@H](CCCCN)NC(=O)[C@H](CCC(=O)O)NC(=O)[C@H](CCCN=C(N)N)NC(=O)[C@H](Cc1ccccc1)NC(=O)[C@H](CCC(=O)O)NC(=O)[C@H](CC(=O)O)NC(=O)[C@H](CC(C)C)NC(=O)[C@@H](NC(=O)[C@@H]1CCCN1C(C)=O)C(C)C)C(=O)N[C@@H](CC(C)C)C(=O)N[C@@H](CCC(=O)O)C(=O)N[C@@H](C)C(=O)N[C@@H](CC(C)C)C(=O)N[C@@H](CCCCN)C(=O)N[C@@H](CCC(N)=O)C(=O)N[C@@H](CCCCN)C(=O)N[C@@H](CC(C)C)C(=O)N[C@@H](CCCCN)C(N)=O` (Ac-PVLDEFREKLNE[Gly(octyl)]LEALKQKLK-NH2), in series [1], the response was half-maximal at 700 nM (EC50). In series [2], this compound displayed a concentration at 3 h of 188 µM.

As for `CCCCCCC[C@H](NC(=O)[C@H](CCC(=O)O)NC(=O)[C@H](CC(N)=O)NC(=O)[C@H](CC(C)C)NC(=O)[C@H](CCCCN)NC(=O)[C@H](CCC(=O)O)NC(=O)[C@H](CCCNC(=N)N)NC(=O)[C@H](Cc1ccccc1)NC(=O)[C@H](CCC(=O)O)NC(=O)[C@H](CC(=O)O)NC(=O)[C@H](CC(C)C)NC(=O)[C@@H](NC(=O)[C@@H]1CCCN1C(C)=O)C(C)C)C(=O)N[C@@H](CC(C)C)C(=O)N[C@@H](CCC(=O)O)C(=O)N[C@@H](C)C(=O)N[C@@H](CC(C)C)C(=O)N[C@@H](CCCCN)C(=O)N[C@@H](CCC(N)=O)C(=O)N[C@@H](CCCCN)C(=O)N[C@@H](CC(C)C)C(=O)N[C@@H](CCCCN)C(N)=O` (Ac-PVLDEFREKLNE[X1]LEALKQKLK-NH2), the Activity result with Plasma is “Dose-dependent effect”. As to `C=CCCCCCC[C@H](NC(=O)[C@H](CCC(=O)O)NC(=O)[C@H](CC(N)=O)NC(=O)[C@H](CC(C)C)NC(=O)[C@H](CCCCN)NC(=O)[C@H](CCC(=O)O)NC(=O)[C@H](CCCN=C(N)N)NC(=O)[C@H](CCCCCCC=C)NC(=O)[C@H](CCC(=O)O)NC(=O)[C@H](CC(=O)O)NC(=O)[C@H](CC(C)C)NC(=O)[C@@H](NC(=O)[C@@H]1CCCN1C(C)=O)C(C)C)C(=O)N[C@@H](CC(C)C)C(=O)N[C@@H](CCC(=O)O)C(=O)N[C@@H](C)C(=O)N[C@@H](CC(C)C)C(=O)N[C@@H](CCCCN)C(=O)N[C@@H](CCC(N)=O)C(=O)N[C@@H](CCCCN)C(=O)N[C@@H](CC(C)C)C(=O)N[C@@H](CCCCN)C(N)=O` (Ac-PVLDE[Gly(oct-7-en-1-yl)]REKLNE[Gly(oct-7-en-1-yl)]LEALKQKLK-NH2), the half-maximal effective concentration (EC50) (usually the concentration at which the effect is half-maximal) in series [1] was determined as 400 nM. Turning to `CCCCCCCC[C@H](NC(=O)[C@H](CCC(=O)O)NC(=O)[C@H](CC(N)=O)NC(=O)[C@H](CC(C)C)NC(=O)[C@H](CCCCN)NC(=O)[C@H](CCC(=O)O)NC(=O)[C@H](CCCNC(=N)N)NC(=O)[C@H](CCCCCCCC)NC(=O)[C@H](CCC(=O)O)NC(=O)[C@H](CC(=O)O)NC(=O)[C@H](CC(C)C)NC(=O)[C@@H](NC(=O)[C@@H]1CCCN1C(C)=O)C(C)C)C(=O)N[C@@H](CC(C)C)C(=O)N[C@@H](CCC(=O)O)C(=O)N[C@@H](C)C(=O)N[C@@H](CC(C)C)C(=O)N[C@@H](CCCCN)C(=O)N[C@@H](CCC(N)=O)C(=O)N[C@@H](CCCCN)C(=O)N[C@@H](CC(C)C)C(=O)N[C@@H](CCCCN)C(N)=O` (Ac-PVLDE[Gly(octyl)]REKLNE[Gly(octyl)]LEALKQKLK-NH2), the concentration giving a half-maximal response (EC50) in series [1] turned out to be 600 nM. Take `C=CCCCCC[C@H](NC(=O)[C@H](CCC(=O)O)NC(=O)[C@H](CC(N)=O)NC(=O)[C@H](CC(C)C)NC(=O)[C@H](CCCCN)NC(=O)[C@H](CCC(=O)O)NC(=O)[C@H](CCCN=C(N)N)NC(=O)[C@@H](CCCCC=C)NC(=O)[C@H](CCC(=O)O)NC(=O)[C@H](CC(=O)O)NC(=O)[C@H](CC(C)C)NC(=O)[C@@H](NC(=O)[C@@H]1CCCN1C(C)=O)C(C)C)C(=O)N[C@@H](CC(C)C)C(=O)N[C@@H](CCC(=O)O)C(=O)N[C@@H](C)C(=O)N[C@@H](CC(C)C)C(=O)N[C@@H](CCCCN)C(=O)N[C@@H](CCC(N)=O)C(=O)N[C@@H](CCCCN)C(=O)N[C@@H](CC(C)C)C(=O)N[C@@H](CCCCN)C(N)=O` (Ac-PVLDE[dNle(6-vinyl)]REKLNE[Ala(5-hexenyl)]LEALKQKLK-NH2): a half-maximal effect in series [1] (EC50) was put at 800 nM. This compound also yielded a concentration at 3 h in series [2] of 116 µM. As for `C=CCCCCC[C@H](NC(=O)[C@H](CCC(=O)O)NC(=O)[C@H](CC(N)=O)NC(=O)[C@H](CC(C)C)NC(=O)[C@H](CCCCN)NC(=O)[C@H](CCC(=O)O)NC(=O)[C@H](CCCN=C(N)N)NC(=O)[C@H](Cc1ccccc1)NC(=O)[C@H](CCC(=O)O)NC(=O)[C@H](CC(=O)O)NC(=O)[C@H](CC(C)C)NC(=O)[C@H](CCCCCC=C)NC(=O)[C@@H]1CCCN1C(C)=O)C(=O)N[C@@H](CC(C)C)C(=O)N[C@@H](CCC(=O)O)C(=O)N[C@@H](C)C(=O)N[C@@H](CC(C)C)C(=O)N[C@@H](CCCCN)C(=O)N[C@@H](CCC(N)=O)C(=O)N[C@@H](CCCCN)C(=O)N[C@@H](CC(C)C)C(=O)N[C@@H](CCCCN)C(N)=O` (Ac-P[Ala(5-hexenyl)]LDEFREKLNE[Ala(5-hexenyl)]LEALKQKLK-NH2), in series [1], a half-maximal effect (EC50) was put at 400 nM.

Regarding `C=CCCCCC[C@H](NC(=O)[C@H](CCC(=O)O)NC(=O)[C@H](CC(N)=O)NC(=O)[C@H](CC(C)C)NC(=O)[C@H](CCCCN)NC(=O)[C@H](CCC(=O)O)NC(=O)[C@H](CCCNC(=N)N)NC(=O)[C@H](Cc1ccccc1)NC(=O)[C@H](CCC(=O)O)NC(=O)[C@H](CC(=O)O)NC(=O)[C@H](CC(C)C)NC(=O)[C@H](CCCCCC=C)NC(=O)[C@@H]1CCCN1C(C)=O)C(=O)N[C@@H](CC(C)C)C(=O)N[C@@H](CCC(=O)O)C(=O)N[C@@H](C)C(=O)N[C@@H](CC(C)C)C(=O)N[C@@H](CCCCN)C(=O)N[C@@H](CCC(N)=O)C(=O)N[C@@H](CCCCN)C(=O)N[C@@H](CC(C)C)C(=O)N[C@@H](CCCCN)C(N)=O` (Ac-P[Ala(5-hexenyl)]LDEFREKLNE[Ala(5-hexenyl)]LEALKQKLK-NH2), in the series with Plasma, the outcome was inactive. With `C=CCCCCC[C@H](NC(=O)[C@H](CCC(N)=O)NC(=O)[C@H](CCCCN)NC(=O)[C@H](CC(C)C)NC(=O)[C@H](C)NC(=O)[C@H](CCC(=O)O)NC(=O)[C@H](CC(C)C)NC(=O)[C@H](CCCCCC=C)NC(=O)[C@H](CCC(=O)O)NC(=O)[C@H](CC(N)=O)NC(=O)[C@H](CC(C)C)NC(=O)[C@H](CCCCN)NC(=O)[C@H](CCC(=O)O)NC(=O)[C@H](CCCN=C(N)N)NC(=O)[C@H](Cc1ccccc1)NC(=O)[C@H](CCC(=O)O)NC(=O)[C@H](CC(=O)O)NC(=O)[C@H](CC(C)C)NC(=O)[C@H](CCCCCC=C)NC(=O)[C@@H]1CCCN1C(C)=O)C(=O)N[C@@H](CC(C)C)C(=O)N[C@@H](CCCCN)C(N)=O` (Ac-P[Ala(5-hexenyl)]LDEFREKLNE[Ala(5-hexenyl)]LEALKQ[Ala(5-hexenyl)]LK-NH2), the EC50 in series [1] is 5000 nM. Still for that read-out and setting: the value for `C=CCCCCC[C@H](NC(=O)[C@H](CCC(=O)O)NC(=O)[C@H](CC(N)=O)NC(=O)[C@H](CC(C)C)NC(=O)[C@H](CCCCN)NC(=O)[C@H](CCC(=O)O)NC(=O)[C@H](CCCN=C(N)N)NC(=O)[C@H](CCCCCC=C)NC(=O)[C@H](CCC(=O)O)NC(=O)[C@H](CC(=O)O)NC(=O)[C@H](CC(C)C)NC(=O)[C@H](CCCCCC=C)NC(=O)[C@@H]1CCCN1C(C)=O)C(=O)N[C@@H](CC(C)C)C(=O)N[C@@H](CCC(=O)O)C(=O)N[C@@H](C)C(=O)N[C@@H](CC(C)C)C(=O)N[C@@H](CCCCN)C(=O)N[C@@H](CCC(N)=O)C(=O)N[C@@H](CCCCN)C(=O)N[C@@H](CC(C)C)C(=O)N[C@@H](CCCCN)C(N)=O` (Ac-P[Ala(5-hexenyl)]LDE[Ala(5-hexenyl)]REKLNE[Ala(5-hexenyl)]LEALKQKLK-NH2) was 1900 nM; that for `C=CCCCCC[C@H](NC(=O)[C@H](CCC(N)=O)NC(=O)[C@H](CCCCN)NC(=O)[C@H](CC(C)C)NC(=O)[C@H](C)NC(=O)[C@H](CCC(=O)O)NC(=O)[C@H](CC(C)C)NC(=O)[C@H](CCCCCC=C)NC(=O)[C@H](CCC(=O)O)NC(=O)[C@H](CC(N)=O)NC(=O)[C@H](CC(C)C)NC(=O)[C@H](CCCCN)NC(=O)[C@H](CCC(=O)O)NC(=O)[C@H](CCCNC(=N)N)NC(=O)[C@H](CCCCCC=C)NC(=O)[C@H](CCC(=O)O)NC(=O)[C@H](CC(=O)O)NC(=O)[C@H](CC(C)C)NC(=O)[C@H](CCCCCC=C)NC(=O)[C@@H]1CCCN1C(C)=O)C(=O)N[C@@H](CC(C)C)C(=O)N[C@@H](CCCCN)C(N)=O` (Ac-P[Ala(5-hexenyl)]LDE[Ala(5-hexenyl)]REKLNE[Ala(5-hexenyl)]LEALKQ[Ala(5-hexenyl)]LK-NH2) was 6700 nM. With `CC(=O)N[C@H](CC(=O)O)C(=O)N[C@H](Cc1c[nH]c2ccccc12)C(=O)N[C@H](Cc1ccccc1)C(=O)N[C@H](CCCCN)C(=O)N[C@H](C)C(=O)N[C@H](Cc1ccccc1)C(=O)N[C@H](Cc1ccc(O)cc1)C(=O)N[C@H](CC(=O)O)C(=O)N[C@H](CCCCN)C(=O)N[C@@H](C(=O)N[C@H](C)C(=O)N[C@H](CCC(=O)O)C(=O)N[C@H](CCCCN)C(=O)N[C@H](Cc1ccccc1)C(=O)N[C@H](CCCCN)C(=O)N[C@H](CCC(=O)O)C(=O)N[C@H](C)C(=O)N[C@H](Cc1ccccc1)C(N)=O)C(C)C` (Ac-[dD][dW][dF][dK][dA][dF][dY][dD][dK][dV][dA][dE][dK][dF][dK][dE][dA][dF]-NH2), the IC50 – broadly, the concentration at which inhibition is half-maximal – in series [3] came out at 24000 nM. The same compound registered an EC50 in series [1] of 2000 nM.

Ac-PVLDEFREKLNEELEALKQKLK-NH2 registered a concentration giving a half-maximal response (EC50) in series [1] of over 100000 nM. The same compound came in with a concentration at 3 h in series [2] of 0.33 µM.

For the origin of these results see ChEMBL document CHEMBL1629456, “ApoA-I mimetic peptides promote pre-β HDL formation in vivo causing remodeling of HDL and triglyceride accumulation at higher dose” (Bioorg Med Chem, 2010).
